Measured values taken from PubChem BioAssay AID2298 (NMMLSC, 2010).

target: Regulator of G-protein signaling 16 (Homo sapiens) (UniProt O15492); experiment: small molecules altering RGS16 interaction with Galphao – biochemical, multiplexed bead flow cytometry, SAR compounds, SAR follow-up (AID 2298); details: bead-based flow cytometry, AF488-Galphao binding to RGS16
In short: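 Test system: biotinylated RGS16 on colour-coded streptavidin beads, multiplexed with other RGS beads. Reagent: AF488-Galphao (AlF4-activated), 7 nM final. Compound: Nine-point threefold dilution series of compound. Timing: 30–90 min binding at room temperature. Measured by: flow cytometry, median FL1 fluorescence per bead set. Benchmarks: DMSO wells as full binding, RGS-free beads as background.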

Regulator of G-protein signaling 16 (Homo sapiens), sequence (O15492 whole entry, looked up): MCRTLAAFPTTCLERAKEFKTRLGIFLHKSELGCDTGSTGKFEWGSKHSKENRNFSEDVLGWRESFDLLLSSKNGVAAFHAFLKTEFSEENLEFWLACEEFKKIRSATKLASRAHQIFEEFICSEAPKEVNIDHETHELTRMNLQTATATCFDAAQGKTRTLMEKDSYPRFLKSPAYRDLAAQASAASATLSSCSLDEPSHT

| EC50 | Structure (SMILES) |
| --- | --- |
| 29 nM | NS(=O)(=O)c1ccc(N/N=C/c2ccc(O)c(O)c2O)c([N+](=O)[O-])c1 |

same assay, conditions: bead-based flow cytometry, AF488-Galphao binding to RGS16; measured here: Ki derived from EC50, inhibitors

| Structure (SMILES) | Ki |
| --- | --- |
| CC1(C)OC(=O)C(=Cc2ccc(-c3ccc(S(N)(=O)=O)cc3)o2)C(=O)O1 | 2840 nM |
| CCOC(=O)c1sc(NC(=O)CSc2nnc(Cc3ccccc3)o2)c(C#N)c1C | 580 nM |
| CN1CCN(C2=C(Cl)C(=O)C(c3cnc(N4CCCCC4)s3)=C(Cl)C2=O)CC1 | 20 nM |
| CCN=c1scc(C)n1/N=C/c1ccc(O)c(O)c1O | 850 nM |
| O=C(COc1ccccc1C(=O)N/N=C/c1ccc(O)c(O)c1)N/N=C/c1ccc(O)c(O)c1 | 90 nM |
| COc1ccc(C2=CC(=O)C=CC2=O)cc1 | 120 nM |
| O=C(Cc1csc(N2CCOCC2)n1)N/N=C/c1ccc(O)c(O)c1O | 670 nM |
| COC(=O)CCC(=O)Nc1sc(C)c(C)c1C(N)=O | 1140 nM |
| O=C(NCCCN1CCOCC1)c1sc2cc([N+](=O)[O-])ccc2c1Cl | 270 nM |
| NS(=O)(=O)c1ccc(N/N=C/c2ccc(O)c(O)c2O)c([N+](=O)[O-])c1 | 20 nM |
| Cc1cccc(N2CCN(C(=O)Cn3sc4nc(C)cc(C)c4c3=O)CC2C)c1 (centres undefined) | 90 nM |

Now from value to molecule:

| Ki | Structure (SMILES) |
| --- | --- |
| 40 nM | Cc1cc(Cl)ccc1N=c1ssnc1Cl |
| 480 nM | CCN(CC)S(=O)(=O)c1cccc(C(=O)N/N=C/c2ccc(O)c(O)c2O)c1 |
| 1160 nM | Cc1cccc(N2CCN(C(=O)COc3nsc4nc(C)cc(C)c34)CC2C)c1 (centres undefined) |
| 410 nM | CN=c1scc(C)n1/N=C/c1ccc(O)c(O)c1O |
| 100 nM | O=C1C(Cl)=C(N2CCCCC2)C(=O)C(Cl)=C1c1cnc(N2CCCCC2)s1 |
| 220 nM | CC(=O)OCCCNc1cc(Sc2nc3ccccc3s2)c2nonc2c1[N+](=O)[O-] |
| 170 nM | CC(NC(=O)c1sc2cc([N+](=O)[O-])ccc2c1Cl)C(C)(C)C (centres undefined) |
| 40 nM | Cc1[nH]n(-c2ccccc2)c(=S)c1C=Nc1cccc([N+](=O)[O-])c1 |
| 330 nM | Cc1[nH]n(-c2ccccc2)c(=S)c1C=NCCCN=Cc1c(C)[nH]n(-c2ccccc2)c1=S |
| 4240 nM | CCC(=O)NC(c1ccc(C)cc1)c1cc([N+](=O)[O-])c2cccnc2c1O (centres undefined) |
| 20 nM | O=c1c2ccccc2sn1-c1ccc(S(=O)(=O)N2CCCC2)cc1 |
| 760 nM | CCN(CC)S(=O)(=O)c1cccc(-c2n[nH]c(=S)n2/N=C/c2ccc(C(=O)OC)cc2)c1 |
